Converted amounts (≈) assume the structure as drawn. The source made the active and inactive calls. The rule behind the calls is not given here.
What was measured:
[1] = system: Enterobacter cloacae; test: Antimicrobial activity against Enterobacter cloacae at 10 ug/disk after 24 hrs by disk diffusion assay; type: functional
In short: (§1)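 Disc diffusion on 4 mm filter discs. Bacteria are grown overnight in LB at 28 C, then adjusted in saline to 1.0 × 10^5 cfu/ml. The suspension is mixed into top agar over peptone agar plates. Plates are incubated 24 h at 28 C, and growth-inhibition zone diameter is measured. Streptomycin and ampicillin controls are applied from a 1 mg/ml stock. Tests are done in duplicate.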

[2] = system: Micrococcus flavus; test: Antimicrobial activity against Micrococcus flavus at 1 umol/spot after 18 hrs by TLC-bioautographic method; type: functional
In short: (§2)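 TLC bioautography. Samples are spotted on silica gel TLC plates, then sprayed with bacteria (1.0 × 10^5 cfu/ml) in tryptic soy broth. Plates are incubated 18 h at 37 C and sprayed with 3% aqueous p-iodonitrotetrazolium violet. After a further 3 h, growth is stopped with 70% EtOH. White zones on a pink background are scored as inhibition-zone diameter with standard errors.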

[3] = system: Enterobacter cloacae; test: Antimicrobial activity against Enterobacter cloacae after 24 hrs by microdilution technique; type: functional
In short: (§3)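 Broth microdilution in LB medium. Inoculum is 1.0 × 10^4 cfu per well, from a saline-adjusted suspension of 1.0 × 10^5 cfu/ml. Compounds are dissolved in DMSO. Incubated 24 h at 28 C. MIC is the lowest concentration with no visible growth under a binocular microscope. MBC is read by subculture into fresh broth for 72 h, with no growth taken as 99.5% kill. OD is read at 655 nm.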

[4] = system: Salmonella typhimurium; test: Antimicrobial activity against Salmonella Typhimurium at 1 umol/disk after 24 hrs by disk diffusion assay; type: functional, organism-based; conditions: Salmonella enterica subsp. enterica serovar Typhimurium; in short: as §1
[5] = system: Micrococcus flavus; test: Antimicrobial activity against Micrococcus flavus at 10 ug/disk after 24 hrs by disk diffusion assay; type: functional; conditions: read-out: IZ; in short: as §1
[6] = system: Enterobacter cloacae; test: Antimicrobial activity against Enterobacter cloacae at 1 umol/spot after 18 hrs by TLC-bioautographic method; type: functional; in short: as §2
[7] = system: Salmonella typhimurium; test: Antimicrobial activity against Salmonella Typhimurium at 10 ug/disk after 24 hrs by disk diffusion assay; type: functional, organism-based; conditions: Salmonella enterica subsp. enterica serovar Typhimurium; in short: as §1
[8] = system: Bacillus cereus; test: Antimicrobial activity against Bacillus cereus at 1 umol/spot after 18 hrs by TLC-bioautographic method; type: functional; in short: as §2
[9] = system: Staphylococcus aureus; test: Antimicrobial activity against Staphylococcus aureus after 24 hrs by microdilution technique; type: functional; in short: as §3
[10] = system: Pseudomonas aeruginosa; test: Antimicrobial activity against Pseudomonas aeruginosa at 1 umol/spot after 18 hrs by TLC-bioautographic method; type: functional; in short: as §2
[11] = system: Bacillus cereus; test: Antimicrobial activity against Bacillus cereus after 24 hrs by microdilution technique; type: functional; in short: as §3
[12] = system: Salmonella typhimurium; test: Antimicrobial activity against Salmonella Typhimurium at 1 umol/spot after 18 hrs by TLC-bioautographic method; type: functional; in short: as §2
[13] = system: Listeria monocytogenes; test: Antimicrobial activity against Listeria monocytogenes at 1 umol/disk after 24 hrs by disk diffusion assay; type: functional; in short: as §1
[14] = system: Listeria monocytogenes; test: Antimicrobial activity against Listeria monocytogenes after 24 hrs by microdilution technique; type: functional; in short: as §3
[15] = system: Escherichia coli; test: Antimicrobial activity against Escherichia coli at 1 umol/spot after 18 hrs by TLC-bioautographic method; type: functional; in short: as §2
[16] = system: Listeria monocytogenes; test: Antimicrobial activity against Listeria monocytogenes at 1 umol/spot after 18 hrs by TLC-bioautographic method; type: functional; in short: as §2
[17] = system: Escherichia coli; test: Antimicrobial activity against Escherichia coli at 1 umol/disk after 24 hrs by disk diffusion assay; type: functional; in short: as §1
[18] = system: Pseudomonas aeruginosa; test: Antimicrobial activity against Pseudomonas aeruginosa at 1 umol/disk after 24 hrs by disk diffusion assay; type: functional; in short: as §1
[19] = system: Pseudomonas aeruginosa; test: Antimicrobial activity against Pseudomonas aeruginosa at 10 ug/disk after 24 hrs by disk diffusion assay; type: functional; in short: as §1
[20] = system: Bacillus cereus; test: Antimicrobial activity against Bacillus cereus at 10 ug/disk after 24 hrs by disk diffusion assay; type: functional; in short: as §1
[21] = system: Micrococcus flavus; test: Antimicrobial activity against Micrococcus flavus at 1 umol/disk after 24 hrs by disk diffusion assay; type: functional; in short: as §1
[22] = system: Staphylococcus aureus; test: Antimicrobial activity against Staphylococcus aureus at 10 ug/disk after 24 hrs by disk diffusion assay; type: functional; in short: as §1
[23] = system: Escherichia coli; test: Antimicrobial activity against Escherichia coli after 24 hrs by microdilution technique; type: functional; in short: as §3
[24] = system: Micrococcus flavus; test: Antimicrobial activity against Micrococcus flavus after 24 hrs by microdilution technique; type: functional; in short: as §3
[25] = system: Escherichia coli; test: Antimicrobial activity against Escherichia coli at 10 ug/disk after 24 hrs by disk diffusion assay; type: functional; conditions: read-out: IZ; in short: as §1
[26] = system: Listeria monocytogenes; test: Antimicrobial activity against Listeria monocytogenes at 10 ug/disk after 24 hrs by disk diffusion assay; type: functional; in short: as §1
[27] = system: Salmonella typhimurium; test: Antimicrobial activity against Salmonella Typhimurium after 24 hrs by microdilution technique; type: functional, Salmonella enterica subsp. enterica serovar Typhimurium; conditions: Salmonella enterica; in short: as §3
[28] = system: Staphylococcus aureus; test: Antimicrobial activity against Staphylococcus aureus at 1 umol/spot after 18 hrs by TLC-bioautographic method; type: functional; in short: as §2
[29] = system: Pseudomonas aeruginosa; test: Antimicrobial activity against Pseudomonas aeruginosa after 24 hrs by microdilution technique; type: functional; in short: as §3
[30] = system: Bacillus cereus; test: Antimicrobial activity against Bacillus cereus at 1 umol/disk after 24 hrs by disk diffusion assay; type: functional; in short: as §1
[31] = system: Staphylococcus aureus; test: Antimicrobial activity against Staphylococcus aureus at 1 umol/disk after 24 hrs by disk diffusion assay; type: functional; in short: as §1
[32] = system: Enterobacter cloacae; test: Antimicrobial activity against Enterobacter cloacae at 1 umol/disk after 24 hrs by disk diffusion assay; type: functional; in short: as §1

MIC [3] [µM]	MIC [9] [µM]	MIC [11] [µM]	MIC [14] [µM]	SMILES	inhibition zone (IZ) [2]	MBC [3] [µM]	inhibition zone (IZ) [4]	zone of inhibition at 10 µg/disc [5] [mm]	inhibition zone (IZ) [6]	inhibition zone (IZ) [7]	inhibition zone (IZ) [8]	MBC [9] [µM]	inhibition zone (IZ) [10]	MBC [11] [µM]	MBC [14] [µM]	inhibition zone (IZ) [15]	inhibition zone (IZ) [16]	inhibition zone (IZ) [17] [millimeter]	inhibition zone (IZ) [18]	inhibition zone (IZ) [19]	other results
372 (≈ 130 µg/mL)	248 (≈ 86.7 µg/mL)	248 (≈ 86.7 µg/mL)	372 (≈ 130 µg/mL)	CC1(C)S[C@@H]2[C@H](NC(=O)[C@H](N)c3ccccc3)C(=O)N2[C@H]1C(=O)O [AMPICILLIN]	inactive	492 (≈ 172 µg/mL)	inactive	8	inactive	inactive	inactive	372 (≈ 130 µg/mL)	inactive	372 (≈ 130 µg/mL)	744 (≈ 260 µg/mL)	inactive	inactive	0.02	inactive	inactive	zone of inhibition at 10 µg/disc ([1]; read-out: IZ): 6 mm; inhibition zone (IZ) ([12]; Salmonella enterica subsp. enterica serovar Typhimurium): inactive; inhibition zone (IZ) [13]: inactive; zone of inhibition at 10 µg/disc ([20]; read-out: IZ): 10 mm; inhibition zone (IZ) [21]: 0.03 millimeter; zone of inhibition at 10 µg/disc ([22]; read-out: IZ): 8 mm; MBC [23]: 492 µM (≈ 172 µg/mL); MIC [23]: 372 µM (≈ 130 µg/mL); MBC [24]: 372 µM (≈ 130 µg/mL); MIC [24]: 248 µM (≈ 86.7 µg/mL); zone of inhibition at 10 µg/disc [25]: 6 mm; inhibition zone (IZ) [26]: inactive; MBC [27]: 492 µM (≈ 172 µg/mL); MIC [27]: 248 µM (≈ 86.7 µg/mL); inhibition zone (IZ) [28]: inactive; MBC [29]: 1240 µM (≈ 433 µg/mL); MIC [29]: 744 µM (≈ 260 µg/mL)
173 (≈ 99.9 µg/mL)	173 (≈ 99.9 µg/mL)	86.5 (≈ 50 µg/mL)	346 (≈ 200 µg/mL)	COc1ccccc1-c1cc(-c2ccc(Nc3nc(Nc4ccccc4)nc(Nc4ccccc4)n3)cc2)nc(N)c1C#N	0.06 millimeter	346 (≈ 200 µg/mL)	inactive	10	0.08 millimeter	inactive	inactive	346 (≈ 200 µg/mL)	inactive	173 (≈ 99.9 µg/mL)	692 (≈ 400 µg/mL)	inactive	0.09 millimeter	0.04	inactive	inactive	inhibition zone (IZ) [1]: inactive; inhibition zone (IZ) [30]: inactive; inhibition zone (IZ) [31]: inactive; inhibition zone (IZ) [12]: 0.07 millimeter; inhibition zone (IZ) [20]: inactive; inhibition zone (IZ) [21]: 0.06 millimeter; inhibition zone (IZ) [22]: inactive; MBC [23]: 346 µM (≈ 200 µg/mL); MIC [23]: 173 µM (≈ 99.9 µg/mL); MBC [24]: 173 µM (≈ 99.9 µg/mL); MIC [24]: 86.5 µM (≈ 50 µg/mL); zone of inhibition at 10 µg/disc [25]: 7 mm; inhibition zone (IZ) [32]: inactive; zone of inhibition at 10 µg/disc ([26]; read-out: IZ): 6 mm; MBC [27]: 346 µM (≈ 200 µg/mL); MIC [27]: 173 µM (≈ 99.9 µg/mL); inhibition zone (IZ) [28]: inactive; MBC [29]: 692 µM (≈ 400 µg/mL); MIC [29]: 346 µM (≈ 200 µg/mL)
